Compounds with a hit are over-represented: about 1.4% of the library has one in this group of screens.
PG9 binder: small molecules binding HIV-1 gp120 antibody PG9 | TR-FRET gp120-PG9 antibody binding | inhibition, % at 6.7 µM | 360,000 compounds, 0.43% hits | AID 624416; in the data active = inhibition above about 8.5%
NR2E3 ag-1: agonists of human nuclear receptor NR2E3 | GST-NR2E3/biotin-RetCOR TR-FRET, 1536-well | inhibition of corepressor binding, % at 4.78 µM | 320,000 compounds, 0.12% hits | AID 2300;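 active = percent inhibition above the cutoff of mean plus 3 SD of all tested compounds, set per screening campaign, cut at about 20% in these data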;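 also: 0% = DMSO wells and 100% = biotin wells as full block of FRET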
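Assay system: NR2E3–RetCOR corepressor complex. Quantity: 1.35 nM GST-NR2E3. Buffer or medium: pH 7.5 Tris-based buffer. Reagent: biotinylated RetCOR corepressor at 7 nM final. Schedule: 5 h at 4 °C. Detection: TR-FRET, emission read at 617 and 671 nm. Replicates: one well per compound, singlicate testing.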
NR2E3 ag-2: activates human NR2E3 receptor | Q9Y5X4 | CHO-S Gal4-NCOR/VP16-NR2E3 two-hybrid, luciferase | inhibition of corepressor binding, % at 3.98 µM | 360,000 compounds, 0.35% hits;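 active = inhibition above the mean of all tested compounds plus 3 SD, cut at about 70% in these data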;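 also: 0% = DMSO with NR2E3 transfected cells and 100% = cells lacking NR2E3 construct; higher means lower luciferase signal from less NR2E3 corepressor binding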
NR1D1 modulator: modulators of human Rev-erb alpha DNA binding; Rev-erbα–FITC-DNA binding, fluorescence polarization, 90 min; activity, % at 10 µM; 370,000 compounds, 0.79% hits;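 active = activity above about 14%, limit read from the data; passing the limit was not always enough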;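 also: 0% = DMSO wells with 35 nM protein and 100% = DMSO wells with 750 nM protein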
Target sequence (P20393 whole entry, looked up): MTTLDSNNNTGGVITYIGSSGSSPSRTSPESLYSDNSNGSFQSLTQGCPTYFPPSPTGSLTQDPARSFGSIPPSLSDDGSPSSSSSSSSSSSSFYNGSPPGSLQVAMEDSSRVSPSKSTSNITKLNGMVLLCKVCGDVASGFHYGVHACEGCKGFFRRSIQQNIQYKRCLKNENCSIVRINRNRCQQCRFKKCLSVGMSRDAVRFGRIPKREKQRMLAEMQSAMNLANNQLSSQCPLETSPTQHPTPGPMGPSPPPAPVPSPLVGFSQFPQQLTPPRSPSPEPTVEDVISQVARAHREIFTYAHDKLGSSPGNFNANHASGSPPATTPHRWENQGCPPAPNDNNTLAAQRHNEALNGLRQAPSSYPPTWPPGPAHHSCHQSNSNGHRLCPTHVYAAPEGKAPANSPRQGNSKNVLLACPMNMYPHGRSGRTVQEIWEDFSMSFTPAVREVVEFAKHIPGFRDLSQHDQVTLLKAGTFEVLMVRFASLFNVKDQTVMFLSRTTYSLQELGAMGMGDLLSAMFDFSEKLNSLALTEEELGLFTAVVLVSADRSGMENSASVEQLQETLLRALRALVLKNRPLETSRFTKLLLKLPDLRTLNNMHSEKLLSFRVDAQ
NR1D1 mod conf: confirmation of modulators of human Rev-erb alpha DNA binding. shares compounds with NR1D1 modulator. Rev-erb alpha FITC-DNA binding, fluorescence polarization, 90 min. activation, % at 25 µM. 3,000 compounds, 61% hits. AID 1259319;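 active = activation at or above a set limit, or at least 3 SD above the negative control mean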;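 also: 0% = 35 nM protein with DMSO and 100% = 750 nM protein high control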
RORg DNA counter: counter-screen for Rev-erb alpha modulators: RORgamma DNA binding. shares compounds with NR1D1 modulator. purified RORgamma protein-FITC-DNA binding, fluorescence polarization. IC50, µM. 910 compounds, 8% hits;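 active = Compounds whose fitted half-maximal concentration for disrupting protein-DNA binding is below 10 micromolar; the record names Rev-erb in its text, so the target is in doubt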
Numbers without * were called inactive.

What do the screens show for `Cc1ccc(S(=O)(=O)N2[C@@H](c3ccc(Cl)cc3)C(C(=O)O)=CC[C@H]2c2cccc(Cl)c2)cc1`?
PG9 binder: 0; NR2E3 ag-1: 1; NR2E3 ag-2: -17; NR1D1 modulator: -2

How did Cc1cc(Br)cn2c(Cc3ccccc3C(F)(F)F)c(-c3ccccc3)nc12 do in these assays?
PG9 binder: 1; NR2E3 ag-2: -3; NR1D1 modulator: 22*; NR1D1 mod conf: 11*

Results for CCC(=O)N[C@H]1C[C@@H]2O[C@@H](CO)CC[C@@H]2O[C@@H]1CCc1ccc(-c2cccc(OC)c2)cc1 ?
NR1D1 modulator: 10

What do the screens show for `CCNC(=S)NNC(=O)c1cnccn1`?
NR1D1 modulator: -6

Results for c1ccc(OCc2nnc(SCc3nc4ccccc4[nH]3)n2-c2ccccc2)cc1 ?
NR1D1 modulator: -6

What do the screens show for `O=C(NC1CCN(Cc2ccccc2)CC1)c1cc(-c2ccccn2)nc2ccccc12`?
PG9 binder: -2; NR2E3 ag-1: -2; NR2E3 ag-2: -13; NR1D1 modulator: -2

Results for N#Cc1ccc(C#Cc2ccc3oc4ccccc4c(=O)c3c2)cc1 ?
PG9 binder: -1; NR2E3 ag-2: -5; NR1D1 modulator: 16*; NR1D1 mod conf: 17

What do the screens show for `O=S1(=O)CC2c3ccccc3CN2CN1CCc1ccccc1` (stereo unspecified)?
NR1D1 modulator: 2

Results for C#C[C@]1(OC(C)=O)CCC2C3CCC4=C/C(=N/O)CCC4C3CC[C@@]21CC (stereo partly specified) ?
NR1D1 modulator: 8

What do the screens show for `COc1ccc(CNC(=O)c2[nH]c(C(F)(F)F)nc2-c2ccccc2)cc1OC`?
PG9 binder: 1; NR2E3 ag-2: 13; NR1D1 modulator: 3

How did CCn1c(=NC(=O)c2cccc(N3C(=O)CCC3=O)c2)sc2c(C)ccc(OC)c21 do in these assays?
PG9 binder: 1; NR2E3 ag-1: -1; NR2E3 ag-2: -9; NR1D1 modulator: 6

What do the screens show for `CCOc1ccc(C(C)=O)cc1COC(=O)c1cc([N+](=O)[O-])ccc1N1CCOCC1`?
PG9 binder: 0; NR2E3 ag-1: 2; NR2E3 ag-2: -5; NR1D1 modulator: 14*; NR1D1 mod conf: -3

What do the screens show for `Cc1nn(C)c(C)c1NC(=O)CSc1nc(-c2ccccc2Cl)nc2c1cnn2-c1ccccc1`?
PG9 binder: 3; NR2E3 ag-1: -6; NR2E3 ag-2: -21; NR1D1 modulator: 102*; NR1D1 mod conf: 92*; RORg DNA counter: 6.8*

Results for COc1ccc(-n2c(SCC(=O)NNC(=S)Nc3ccc(C)cc3)nnc2-c2ccccc2)cc1 ?
NR1D1 modulator: -3

What do the screens show for `Cc1cc(Br)c2nc(-c3ccccc3)c(Cc3cccc(Cl)c3)n2c1`?
PG9 binder: 8; NR2E3 ag-2: -12; NR1D1 modulator: 27*; NR1D1 mod conf: 15*

Results for CN1CCS/C1=C/C=C1/SC(=S)N(Cc2ccccc2)C1=O ?
PG9 binder: -3; NR2E3 ag-1: -3; NR2E3 ag-2: -65; NR1D1 modulator: 188*; NR1D1 mod conf: 169*; RORg DNA counter: >40

Results for COc1ccc(CN2C(=O)c3cccc4cccc(c34)C2=O)cc1 ?
PG9 binder: 0; NR2E3 ag-1: -1; NR2E3 ag-2: -4; NR1D1 modulator: 23*; NR1D1 mod conf: 15*

Results for COc1ccc(C(=O)Nc2ccc(N3CCN(c4ccc(OC)cc4)CC3)c(C#N)c2)cc1 ?
PG9 binder: -1; NR2E3 ag-1: 1; NR2E3 ag-2: -12; NR1D1 modulator: 84*; NR1D1 mod conf: 56*

What do the screens show for `COc1ccc(-c2nn(CC(=O)Nc3ccc(Cl)c(Cl)c3)c(=O)c3ccccc23)cc1`?
PG9 binder: 2; NR2E3 ag-1: 0; NR2E3 ag-2: -3; NR1D1 modulator: 22*; NR1D1 mod conf: 14

What do the screens show for `COc1ccc(NC(=O)CN2C(=O)C(c3ccccc3)=NC23CCCCCC3)cc1`?
PG9 binder: -3; NR2E3 ag-1: 1; NR2E3 ag-2: -32; NR1D1 modulator: -1

What do the screens show for `CC(C)CCNC(=O)c1cccc(S(=O)(=O)N2CCc3ccccc32)c1`?
PG9 binder: 3; NR2E3 ag-1: 1; NR2E3 ag-2: -7; NR1D1 modulator: 2

Results for N#CCCn1c(-c2nonc2NC(=O)c2ccccc2Cl)nc2ccccc21 ?
PG9 binder: -2; NR2E3 ag-1: 4; NR2E3 ag-2: -11; NR1D1 modulator: 77*; NR1D1 mod conf: 22*

What do the screens show for `Cc1nc2ccc(C(=O)OCc3nnc(-c4ccc(Br)cc4)o3)cc2nc1C`?
PG9 binder: -3; NR2E3 ag-1: 0; NR2E3 ag-2: -7; NR1D1 modulator: 23*; NR1D1 mod conf: 19*

Results for CCOC(=O)c1ccc2c(c1)sc(=NC(=O)c1ccco1)n2CCOC ?
PG9 binder: 8; NR2E3 ag-1: 1; NR2E3 ag-2: -7; NR1D1 modulator: 35*; NR1D1 mod conf: 25*

What do the screens show for `Fc1cccc(-c2nnn3c2nc(Cl)c2ccccc23)c1`?
PG9 binder: 1; NR2E3 ag-2: -69; NR1D1 modulator: 90*; NR1D1 mod conf: 19*

What do the screens show for `CN(C(=O)c1ccc(NC(=O)Cc2ccc(NC(=O)C3CCN(C(=O)C4CCCC4)CC3)cc2)cc1)C1CCCC1`?
PG9 binder: -1; NR2E3 ag-2: -36; NR1D1 modulator: 12

How did CC(C)C1CCC(C(=O)N[C@@H](Cc2ccccc2)C(=O)O)CC1 (stereo partly specified) do in these assays?
NR1D1 modulator: -5

How did Cc1ccc2nc(NC(=O)CN3CCN(c4ccccn4)CC3)sc2c1 do in these assays?
PG9 binder: -2; NR2E3 ag-1: -2; NR2E3 ag-2: -13; NR1D1 modulator: -1

Results for CCN(CC)C(=O)CSc1nc(C)cc(-c2cccs2)c1C#N ?
PG9 binder: 0; NR2E3 ag-1: 3; NR2E3 ag-2: -20; NR1D1 modulator: 78*; NR1D1 mod conf: 51*; RORg DNA counter: >40

How did O=c1c2ccccc2[nH]c(=S)n1Cc1ccccc1 do in these assays?
PG9 binder: 0; NR2E3 ag-1: 4; NR2E3 ag-2: 11; NR1D1 modulator: 19*; NR1D1 mod conf: 6

Results for COc1ccc(Cl)cc1N=Cc1c(O)c2ccccc2oc1=O ?
PG9 binder: -2; NR2E3 ag-1: 4; NR2E3 ag-2: 5; NR1D1 modulator: 7

Results for CCOc1ccc2nc(SCC(=O)Nc3ccc(S(=O)(=O)N4CCCC4)cc3)c(C)cc2c1 ?
PG9 binder: 0; NR2E3 ag-1: 1; NR2E3 ag-2: -11; NR1D1 modulator: 25*; NR1D1 mod conf: 17

Compound activity (PubChem BioAssay)
